Assay results published in publication PMC3205354 (Chemistry & biology, 2011).

Columns and labels:
[1] = tested on: GST-fusion FAPP1 PH domain; test: Liposome binding assay; set-up: species or system human; settings: SUVs of POPC, POPE, POPS and PI (50:20:15:15); 20 mM MOPS, 100 mM KCl, pH 7.0
Summary of the method: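 GST-tagged FAPP1 PH expressed in E. coli BL21(DE3) and purified on glutathione Sepharose. Lipids dried from CHCl3:MeOH:H2O (65:25:4) were resuspended in MOPS/KCl buffer and extruded 19 times through a 1 µm membrane. Liposomes were pelleted at 25,000 × g for 20 min, resuspended, and incubated with protein (stock 1.7 µg/µl) for 1 hr at room temperature. They were re-pelleted, and pellet and supernatant were analysed by SDS-PAGE.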

[2] = target: T1, FAPP1 PH domain (Homo sapiens, UniProt Q9HB20); test: SPR equilibrium binding to lipid vesicles; settings: read-out: Kd (SPR); POPC/POPE/PI (75:20:5) liposomes; 10 mM HEPES (pH 7.4), 160 mM KCl, 25°C
T1 sequence (Q9HB20 1-99): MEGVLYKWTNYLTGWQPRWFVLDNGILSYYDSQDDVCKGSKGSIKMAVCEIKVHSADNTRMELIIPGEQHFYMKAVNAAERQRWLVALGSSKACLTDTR

[3] = target: T1, FAPP1 PH domain; settings: 5 mol% in monolayer; ref He, et al., 2011; cited from earlier work
[4] = target: T1, FAPP1 PH domain; test: NMR 1H,15N HSQC titration; assay type: binding; settings: read-out: Kd (NMR); 25 mM Bis-Tris, 150 mM NaCl, pH 6.5, 25°C
Summary of the method: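 Human FAPP1 PH (aa 1–99), ¹⁵N-labeled, expressed in E. coli Rosetta (DE3) pLysS in ¹⁵NH₄Cl minimal medium (0.1 mM IPTG, room temperature, 6 hr). It was purified on Talon resin, His tag removed with thrombin, then size exclusion. HSQC spectra of 0.1–0.2 mM protein were recorded at 600 MHz with stepwise ligand addition. Normalized ¹H/¹⁵N shift changes were fitted against ligand and protein concentrations to give Kd.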

partitioning of GST-FAPP1 PH between supernatant and pelleted SUVs [1] | Kd [2] [mM] | Compound | surface pressure (πc) [3] [mN/m] | Kd [4] [mM]
half of the protein associated with SUVs | 0.00046 | CCCCCCCCCCCCCCCC(=O)OC[C@H](COP(=O)(O)O[C@H]1[C@H](O)[C@@H](O)[C@H](OP(=O)(O)O)[C@@H](O)[C@H]1O)OC(=O)CCCCCCCCCCCCCCC [C16-PtdIns(4)P] | 33 | 
 |  | O=P(O)(O)OC1[C@@H](O)[C@@H](O)C(OP(=O)(O)O)[C@H](O)[C@H]1O (stereo partly shown) [Ins(1,4)P2, inositol 1,4-bisphosphate] |  | 20
